From ChEMBL document CHEMBL5335826, “Biochemical and Structural Studies of the Carminomycin 4-O-Methyltransferase DnrK” (J Nat Prod, 2024)
Calls of active or inactive are those of the source. No cut-off for these calls is given here.

System: Ambystoma mexicanum
Test: Inhibition of Ambystoma mexicanum tail regeneration at 10 uM
Assay type: functional
Outline: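 Stage 42 Ambystoma mexicanum embryos were manually hatched and anesthetized with benzocaine, then given 2 mm tail amputations. They were reared at 18–19 °C in artificial pond water containing test agent in DMSO (0.1% final DMSO), with solutions changed at 3 and 5 dpa. Regeneration was imaged at 0, 3, 5 and 7 dpa, ending at 7 dpa. DMSO vehicle was the negative control and geldanamycin the positive control.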

## COc1cc(O)c2c(c1)C(=O)c1cc3c(c(O)c1C2=O)[C@@H](O[C@@H]1O[C@@H](C)[C@H](OC)[C@@H](O)[C@H]1OC)[C@H](OC)[C@](C)(O)C3=O
  tail regeneration inhibition (active/not active): Active

## CO[C@H]1[C@H](O[C@@H]2c3c(cc4c(c3O)C(=O)c3c(O)cccc3C4=O)C(=O)[C@@](C)(O)[C@H]2OC)O[C@@H](C)[C@H](O)[C@H]1O
  tail regeneration inhibition (active/not active): inactive

## COc1cccc2c1C(=O)c1c(O)c3c(c(O)c1C2=O)C[C@@](O)(C(C)=O)C[C@@H]3O[C@H]1C[C@H](N)[C@H](O)[C@H](C)O1
  tail regeneration inhibition (active/not active): inactive

## CC(=O)[C@]1(O)Cc2c(O)c3c(c(O)c2[C@@H](O[C@H]2C[C@H](N)[C@H](O)[C@H](C)O2)C1)C(=O)c1c(O)cccc1C3=O
  tail regeneration inhibition (active/not active): inactive

## COc1cccc2c1C(=O)c1c(cc3c(c1O)[C@@H](O[C@@H]1O[C@@H](C)[C@H](O)[C@@H](O)[C@H]1OC)[C@H](OC)[C@](C)(O)C3=O)C2=O
  tail regeneration inhibition (active/not active): inactive
